Measured values taken from ChEMBL document CHEMBL3868590, “Quambalarine B, a Secondary Metabolite from Quambalaria cyanescens with Potential Anticancer Properties” (J Nat Prod, 2016).
Activity calls are given as the source filed them. No cut-off for these calls is given here.

What was measured:
Jurkat [1] = assay: Decrease in C-MYC mRNA level in human Jurkat cells at EC50 measured after 24 hrs by RT-qPCR analysis; assay type: functional, cell-based
REH [2] = assay: Cytostatic activity against eFluor670-labelled human REH cells assessed as live cells at 2 umol/L measured on day 1 by Hoechst-33258 staining-based FACS analysis (reference value: 89.8%); assay type: functional
REH [3] = assay: Cytostatic activity against eFluor670-labelled human REH cells assessed as live cells at 2 umol/L measured on day 3 by Hoechst-33258 staining-based FACS analysis (reference value: 90.2%); assay type: functional
Jurkat [4] = assay: Cytostatic activity against eFluor670-labelled human Jurkat cells assessed as live cells at 2 umol/L measured on day 2 by Hoechst-33258 staining-based FACS analysis (reference value: 97%); assay type: functional
Jurkat [5] = assay: Cytostatic activity against eFluor670-labelled human Jurkat cells assessed as live cells at 2 umol/L measured on day 1 by Hoechst-33258 staining-based FACS analysis (reference value: 98.2%); assay type: functional
REH [6] = assay: Inhibition of P70S6K in human REH cells assessed as decrease in phosphorylated P70S6K expression measured after 24 hrs by immunoblot analysis; assay type: cell-based
In short: (§1)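 Cells prepared as for RT-qPCR (7.5 × 10^5 cells/mL). Treated either with the line-specific EC50 concentration over a time course, or 24 h with graded concentrations up to that EC50. Cells washed with phosphatase inhibitors and lysed in RIPA; 40 μg protein per lane on SDS-PAGE, then nitrocellulose. Immunoblotted for C-MYC, P70S6K, p-P70S6K (Ser424) and actin.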

Jurkat [7] = assay: Inhibition of P70S6K in human Jurkat cells assessed as decrease in C-MYC expression measured after 24 hrs by immunoblot analysis; assay type: cell-based; in short: as §1
[8] = Downregulation of P70S6K protein expression in human NALM6 cells at EC50 measured after 24 hrs by immunoblot analysis; assay type: functional, cell-based; details: NALM-6; in short: as §1
REH [9] = assay: Cytostatic activity against eFluor670-labelled human REH cells assessed as live cells at 2 umol/L measured immediately after compound addition by Hoechst-33258 staining-based FACS analysis (reference value: 44.1%); assay type: functional
NALM-6 [10] = assay: Cytostatic activity against human NALM6 cells assessed as population doubling level at 2 umol/L after 6 days using Burker counting chamber (reference value: 3.44); assay type: functional
In short: (§2)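 Cells were seeded at 2.5 × 10^5 cells/mL in DMSO-containing medium, with or without 2 μmol/L compound. Cells were counted daily in a Bürker chamber. PDL was calculated as log(Nf/N0)/log 2 over 6 days. Values are mean ± SD of three experiments, compared with DMSO controls.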

[11] = Cytotoxicity against PHA/LPS-stimulated CD3-positive T-lymphocytes in eFluor-670-labeled human PBMC assessed as divided cells at 2 umol/L administered post 18 hrs of PHA/LPS-stimulation measured after 72 hrs by Hoechst-33258 staining-based FACS analysis (reference value: 24.2%); assay type: toxicity; details: t-cell, 2 µM
In short: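 PBMC were labelled with 1 μmol/L CPD, stimulated with PHA (5 μg/mL) plus LPS (1 μg/mL), and seeded at 3 × 10^5 cells/well in 300 μL. Compound was added after 18 h and left for 72 h. Cells were stained with anti-CD3. Unstimulated cells set the CPD+ gate. Proliferation index, division index and % divided were calculated for CPD+CD3+ Hoechst-negative cells.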

[12] = Cytotoxicity against CD14+ monocytes in human PBMC population assessed as reduction in viable cells measured after 24 hrs by Hoechst-33258 staining-based FACS analysis; assay type: toxicity, cell-based, Monocyte
In short: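 PBMC were isolated from blood on a Ficoll-Paque gradient and seeded at 1 × 10^5 cells/well in 400 μL RPMI1640. Cells were exposed to a range of compound concentrations for 24 h. Viable CD3+, CD14+ and CD20+ populations were measured as Hoechst 33258-negative singlets by flow cytometry. EC50 was obtained by five-parameter nonlinear regression.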

[13] = target: Myc proto-oncogene protein (Homo sapiens) (UniProt P01106); assay: Inhibition of C-MYC in human Jurkat cells assessed as decrease in LDHA level at EC50 measured after 24 hrs by RT-qPCR analysis; assay type: cell-based
Chain of Myc proto-oncogene protein (Homo sapiens) (P01106 whole entry): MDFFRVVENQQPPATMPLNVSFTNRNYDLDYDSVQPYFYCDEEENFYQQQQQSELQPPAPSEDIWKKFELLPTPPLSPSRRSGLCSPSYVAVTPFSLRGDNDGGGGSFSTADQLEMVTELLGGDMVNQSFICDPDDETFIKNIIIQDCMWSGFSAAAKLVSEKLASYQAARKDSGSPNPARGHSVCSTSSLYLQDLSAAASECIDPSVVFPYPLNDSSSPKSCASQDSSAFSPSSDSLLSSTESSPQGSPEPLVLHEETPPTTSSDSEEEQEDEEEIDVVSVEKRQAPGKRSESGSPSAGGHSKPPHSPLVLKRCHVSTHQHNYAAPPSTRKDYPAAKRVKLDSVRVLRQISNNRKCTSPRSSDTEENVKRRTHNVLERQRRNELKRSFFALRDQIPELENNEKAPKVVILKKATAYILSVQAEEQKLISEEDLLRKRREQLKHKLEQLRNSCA

Jurkat [14] = assay: Cytostatic activity against eFluor670-labelled human Jurkat cells assessed as live cells at 2 umol/L measured on day 4 by Hoechst-33258 staining-based FACS analysis (reference value: 97.3%); assay type: functional
REH [15] = assay: Cytostatic activity against human REH cells assessed as population doubling level at 2 umol/L after 6 days by Burker counting chamber (reference value: 3.55); assay type: functional; in short: as §2
[16] = target: Myc proto-oncogene protein (Homo sapiens) (UniProt P01106); assay: Inhibition of C-MYC in human NALM6 cells assessed as decrease in GLS level at EC50 measured after 24 hrs by RT-qPCR analysis; assay type: cell-based; details: NALM-6
[17] = Downregulation of P70S6K protein expression in human Jurkat cells up to 20 umol/L measured after 24 hrs by immunoblot analysis; assay type: functional, cell-based; in short: as §1
REH [18] = assay: Cytostatic activity against eFluor670-labelled human REH cells assessed as live cells at 2 umol/L measured on day 5 by Hoechst-33258 staining-based FACS analysis (reference value: 85.6%); assay type: functional
NALM-6 [19] = assay: Cytostatic activity against human NALM6 cells at 2 umol/L measured after 4 to 5 days using Burker counting chamber; assay type: functional, cell-based; in short: as §2
NALM-6 [20] = assay: Decrease in C-MYC mRNA level in human NALM6 cells at EC50 measured after 24 hrs by RT-qPCR analysis; assay type: functional, cell-based
[21] = target: Myc proto-oncogene protein (Homo sapiens) (UniProt P01106); assay: Inhibition of C-MYC in human Jurkat cells assessed as decrease in GLS level at EC50 measured after 24 hrs by RT-qPCR analysis; assay type: cell-based
Jurkat [22] = assay: Cytostatic activity against eFluor670-labelled human Jurkat cells assessed as live cells at 2 umol/L measured on day 3 by Hoechst-33258 staining-based FACS analysis (reference value: 98.3%); assay type: functional
Jurkat [23] = assay: Inhibition of P70S6K in human Jurkat cells assessed as decrease in c-MYC expression at EC50 up to 24 hrs by immunoblot analysis; assay type: cell-based; in short: as §1
NALM-6 [24] = assay: Cytostatic activity against eFluor670-labelled human NALM6 cells assessed as live cells at 2 umol/L measured on day 2 by Hoechst-33258 staining-based FACS analysis (reference value: 97.7%); assay type: functional
[25] = Cytotoxicity against human Jurkat cells assessed as reduction in viable cells measured after 24 hrs by Hoechst-33258 staining-based FACS analysis; assay type: functional, cell-based
In short: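 Leukemic lines kept in RPMI1640 with 10% FBS, penicillin/streptomycin, 37 °C, 5% CO2. Seeded at 2 × 10^5 cells/mL and exposed 24 h to a range of compound concentrations (DMSO stock); medium and DMSO negative controls. Live fraction taken from Hoechst 33258-negative singlets by flow cytometry. EC50 from five-parameter nonlinear regression.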

REH [26] = assay: Decrease in C-MYC mRNA level in human REH cells at EC50 measured after 24 hrs by RT-qPCR analysis; assay type: functional, cell-based
[27] = Cytotoxicity against PHA/LPS-stimulated CD3-positive T-lymphocytes in eFluor670-labeled human PBMC assessed as division index at 2 umol/L administered post 18 hrs of PHA/LPS-stimulation measured after 72 hrs by Hoechst-33258 staining-based FACS analysis (reference value: 0.381); assay type: toxicity; details: t-cell, 2 µM

inhibition [13]: Active | inhibition [16]: Active | inhibition [21]: Active
SMILES: CCCCCC(=O)C1=C(O)C(=O)c2c(O)c(O)cc(O)c2C1=O
Activity (Jurkat [1]): Active | Activity (REH [2]): 74.9% | Activity (REH [3]): 15.8% | Activity (Jurkat [4]): 70.1% | Activity (Jurkat [5]): 88.4% | inhibition (REH [6]): Dose-dependent effect | inhibition (Jurkat [7]): Dose-dependent effect | Activity [8]: Active | Activity (REH [9]): 44.1% | Activity (NALM-6 [10]): 1.75 | Activity [11]: 15.9% | EC50 at 24 h [12]: 15.1 µM | Activity (Jurkat [14]): 39.5% | Activity (REH [15]): 1.32 | inhibition [17]: Active | Activity (REH [18]): 4.17% | Activity (NALM-6 [19]): Active | Activity (NALM-6 [20]): Active | Activity (Jurkat [22]): 69.2% | inhibition (Jurkat [23]): Active | Activity (NALM-6 [24]): 97.7% | EC50 [25]: 7.41 µM | Activity (REH [26]): Active | Activity_index [27]: 0.196
